Measured values as given in ChEMBL document CHEMBL1177718, “Phosphoramidate ProTides of 2'-C-methylguanosine as highly potent inhibitors of hepatitis C virus. Study of their in vitro and in vivo properties” (J Med Chem, 2010).

Legend:
Plasma = assay: Dose normalized AUC in ICR mouse plasma at 50 mg/kg, po by LC-MS/MS analysis; assay type: ADME, organism-based; design: dose 50 mg/kg, route oral; conditions: in vivo
[1] = Metabolic stability in mouse plasma assessed as compound remaining at 1 ug/ml after 30 mins; assay type: ADME, cell-free; conditions: read-out: Stability
[2] = Metabolic stability in dog plasma assessed as compound remaining at 1 ug/ml after 30 mins; assay type: ADME, cell-free, Canis lupus familiaris; conditions: read-out: Stability
Outline: (§1)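 Duplicate incubations; compound at final 1 μg/mL in plasma preincubated and kept at […]; samples taken at 30 or 240 min, quenched with ice-cold acetonitrile, centrifuged, supernatant diluted with water; parent quantified by LC-MS/MS (Polar-RP column, formic acid water/acetonitrile gradient, positive ion mode); % remaining reported.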

[3] = Cytotoxicity against human HuH7 cells after 72 hrs by celltiter-glo assay; assay type: cell-based, Huh-7
Outline: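 Replicon 1b Huh7 cells seeded 2 × 10⁴/well; after 24 h, 11 serial 2× dilutions from 100 μM (three repeats each) with no-compound control; 72 h at 37 °C, CO₂, log-phase growth; viability by CellTiter-Glo luminescence; CC₅₀ = concentration giving 50% signal.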

Hepatitis C virus = assay: Antiviral activity against HCV1b infected in human HuH7 cells assessed as inhibition of viral replication after 48 hrs by luciferase reporter gene assay; assay type: functional, organism-based, Hepacivirus hominis; conditions: genotype 1b, Huh-7, 48 h
Outline: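 Huh7 cells carrying genotype 1b bicistronic subgenomic replicon, seeded 2 × 10⁴/well without G-418; compounds added 18-24 h later, 48 h exposure; 3× or 4× serial dilutions over 0.0001-10 μM in triplicate/quadruplicate; Renilla luciferase read-out versus untreated cells; EC₅₀ by four-parameter sigmoidal nonlinear regression; at least three independent assays.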

[4] = Cmax in ICR mouse plasma at 50 mg/kg, po by LC-MS/MS analysis; assay type: ADME, organism-based; design: dose 50 mg/kg, route oral
Homo sapiens [5] = species: Homo sapiens; assay: Metabolic stability in human plasma assessed as compound remaining at 1 ug/ml after 30 mins
[6] = Metabolic stability in human intestine S9 fraction assessed as compound remaining at 10 uM after 60 mins by HPLC analysis in presence of NADP; assay type: ADME, tissue-based; conditions: read-out: Stability
Outline: (§2)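 Liver or intestinal S9 at final 1 mg/mL in 50 mM potassium phosphate, with or without NADPH-regenerating system (1.3 mM NADP, 3.3 mM glucose-6-phosphate, 0.4 U/mL G6PDH, 3.3 mM MgCl₂); 10 min preincubation at 37 °C; compound at final 10 μM; samples at start and 60 min quenched in cold acetonitrile, centrifuged, HPLC; % parent remaining.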

[7] = Metabolic stability in human intestine S9 fraction assessed as compound remaining at 10 uM after 60 mins by HPLC analysis in absence of NADP; assay type: ADME, tissue-based; conditions: read-out: Stability; outline: as §2
[8] = Metabolic stability in dog intestine S9 fraction assessed as compound remaining at 10 uM after 60 mins by HPLC analysis in presence of NADP; assay type: ADME, tissue-based, Canis lupus familiaris; conditions: read-out: Stability; outline: as §2
[9] = Metabolic stability in dog liver S9 fraction assessed as compound remaining at 10 uM after 60 mins by HPLC analysis in absence of NADP; assay type: ADME, subcellular, Canis lupus familiaris; conditions: read-out: Stability; outline: as §2
[10] = Metabolic stability in dog liver S9 fraction assessed as compound remaining at 10 uM after 60 mins by HPLC analysis in presence of NADP; assay type: ADME, subcellular, Canis lupus familiaris; conditions: read-out: Stability; outline: as §2
[11] = Metabolic stability in human liver S9 fraction assessed as compound remaining at 10 uM after 60 mins by HPLC analysis in absence of NADP; assay type: ADME, subcellular; conditions: read-out: Stability; outline: as §2
[12] = Metabolic stability in human liver S9 fraction assessed as compound remaining at 10 uM after 60 mins by HPLC analysis in presence of NADP; assay type: ADME, subcellular; conditions: read-out: Stability; outline: as §2
[13] = Metabolic stability in mouse plasma assessed as compound remaining at 1 ug/ml after 4 hrs; assay type: ADME, cell-free; conditions: read-out: Stability
[14] = Metabolic stability in rat plasma assessed as compound remaining at 1 ug/ml after 4 hrs; assay type: ADME, cell-free; conditions: read-out: Stability; outline: as §1
[15] = Metabolic stability in dog plasma assessed as compound remaining at 1 ug/ml after 4 hrs; assay type: ADME, cell-free, Canis lupus familiaris; conditions: read-out: Stability; outline: as §1
[16] = Metabolic stability in cynomolgus monkey plasma assessed as compound remaining at 1 ug/ml after 4 hrs; assay type: ADME, cell-free, Macaca fascicularis; conditions: read-out: Stability; outline: as §1
[17] = Metabolic stability in rat plasma assessed as compound remaining at 1 ug/ml after 30 mins; assay type: ADME, cell-free; conditions: read-out: Stability; outline: as §1
[18] = Metabolic stability in cynomolgus monkey plasma assessed as compound remaining at 1 ug/ml after 30 mins; assay type: ADME, cell-free, Macaca fascicularis; conditions: read-out: Stability; outline: as §1
Homo sapiens [19] = species: Homo sapiens; assay: Metabolic stability in human plasma assessed as compound remaining at 1 ug/ml after 4 hrs
[20] = Metabolic stability in dog intestine S9 fraction assessed as compound remaining at 10 uM after 60 mins by HPLC analysis in absence of NADP; assay type: ADME, tissue-based, Canis lupus familiaris; conditions: read-out: Stability; outline: as §2

Compound | remaining at 0.5 h, 1 ug/ml [1] | remaining at 0.5 h, 1 ug/ml [2] | EC50 (Hepatitis C virus) | remaining at 0.5 h, 1 ug/ml (Homo sapiens [5]) | remaining at 4 h, 1 ug/ml [13] | remaining at 4 h, 1 ug/ml [14] | remaining at 4 h, 1 ug/ml [15] | remaining at 4 h, 1 ug/ml [16] | remaining at 0.5 h, 1 ug/ml [17] | remaining at 0.5 h, 1 ug/ml [18] | remaining at 4 h, 1 ug/ml (Homo sapiens [19]) | CC50 at 72 h [3] | also measured
CC(C)[C@H](NP(=O)(OC[C@H]1O[C@@H](n2cnc3c(=O)[nH]c(N)nc32)[C@](C)(O)[C@@H]1O)Oc1cccc2ccccc12)C(=O)OCC(C)(C)C (some centres not stated) | 77% | 79% | 1500 nM | 91% | – | – | – | – | – | – | – | > 100000 nM | AUC (Plasma): > 45 ng·h/mL; Cmax [4]: 652 ng/mL
CC(C)(NP(=O)(OC[C@H]1O[C@@H](n2cnc3c(=O)[nH]c(N)nc32)[C@](C)(O)[C@@H]1O)Oc1cccc2ccccc12)C(=O)OCc1ccccc1 (some centres not stated) | 0% | 100% | 1500 nM | 100% | 0% | 0% | 100% | 83% | 0% | 92% | 41% | – | –
C[C@H](NP(=O)(OC[C@H]1O[C@@H](n2cnc3c(=O)[nH]c(N)nc32)[C@](C)(O)[C@@H]1O)Oc1cccc2ccccc12)C(=O)OC1CCCCC1 (some centres not stated) | 2.9% | 100% | 45 nM | 100% | 0% | 0.5% | 100% | 100% | 2.5% | 100% | 100% | > 100000 nM | –
COC(=O)[C@H](C)NP(=O)(OC[C@H]1O[C@@H](n2cnc3c(=O)[nH]c(N)nc32)[C@](C)(O)[C@@H]1O)Oc1cccc2ccccc12 (some centres not stated) | 1.7% | – | 210 nM | – | – | – | – | – | – | – | – | > 50000 nM | remaining at 1 h, 10 µM [20]: 54%; remaining at 1 h, 10 µM [6]: 60%; remaining at 1 h, 10 µM [7]: 63%; remaining at 1 h, 10 µM [8]: 50%; remaining at 1 h, 10 µM [9]: 85%; remaining at 1 h, 10 µM [10]: 67%; remaining at 1 h, 10 µM [11]: 40%; remaining at 1 h, 10 µM [12]: 20%
C[C@H](NP(=O)(OC[C@H]1O[C@@H](n2cnc3c(=O)[nH]c(N)nc32)[C@](C)(O)[C@@H]1O)Oc1cccc2ccccc12)C(=O)OCCc1ccccc1 (some centres not stated) | – | – | 90 nM | – | – | – | – | – | – | – | – | > 100000 nM | –

More lines, in order of falling EC50 (Hepatitis C virus), values ahead:

remaining at 0.5 h, 1 ug/ml [1] | remaining at 0.5 h, 1 ug/ml [2] | EC50 (Hepatitis C virus) | remaining at 0.5 h, 1 ug/ml (Homo sapiens [5]) | remaining at 4 h, 1 ug/ml [13] | remaining at 4 h, 1 ug/ml [14] | remaining at 4 h, 1 ug/ml [15] | remaining at 4 h, 1 ug/ml [16] | remaining at 0.5 h, 1 ug/ml [17] | remaining at 0.5 h, 1 ug/ml [18] | remaining at 4 h, 1 ug/ml (Homo sapiens [19]) | Compound | CC50 at 72 h [3] | also measured
99% | 95% | 1700 nM | 93% | 76% | 22% | 99% | 95% | 49% | 100% | 100% | CC(C)[C@H](NP(=O)(OC[C@H]1O[C@@H](n2cnc3c(=O)[nH]c(N)nc32)[C@](C)(O)[C@@H]1O)Oc1ccc2ccccc2c1)C(=O)OCc1ccccc1 (some centres not stated) | > 100000 nM | –
– | – | 1700 nM | – | – | – | – | – | – | – | – | CC(C)[C@H](NP(=O)(OC[C@H]1O[C@@H](n2cnc3c(=O)[nH]c(N)nc32)[C@](C)(O)[C@@H]1O)Oc1cccc2ccccc12)C(=O)OCCc1ccccc1 (some centres not stated) | > 100000 nM | –
76% | 100% | 340 nM | – | 32% | 0.5% | 100% | 93% | 2.3% | 96% | – | CSCC[C@H](NP(=O)(OC[C@H]1O[C@@H](n2cnc3c(=O)[nH]c(N)nc32)[C@](C)(O)[C@@H]1O)Oc1cccc2ccccc12)C(=O)OC(C)C (some centres not stated) | > 100000 nM | –
76% | – | 280 nM | – | – | – | – | – | – | – | – | COC(=O)[C@H](CCSC)NP(=O)(OC[C@H]1O[C@@H](n2cnc3c(=O)[nH]c(N)nc32)[C@](C)(O)[C@@H]1O)Oc1cccc2ccccc12 (some centres not stated) | > 100000 nM | remaining at 1 h, 10 µM [6]: 42%; remaining at 1 h, 10 µM [7]: 27%; remaining at 1 h, 10 µM [8]: 56%; remaining at 1 h, 10 µM [9]: 57%; remaining at 1 h, 10 µM [10]: 40%; remaining at 1 h, 10 µM [11]: 14%; remaining at 1 h, 10 µM [12]: 3%
